Converted amounts (≈) assume the structure as drawn.
What was measured:
Assay type in all cases: functional
[1] = tested on: Clostridioides difficile; assay: Antimicrobial activity against Clostridium difficile isolate 69 by Etest
Procedure, shortened: (§1)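 Rifampin MIC by Etest on brucella blood agar, run per the strip manufacturer's instructions, against clinical isolates typed by HindIII REA.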

[2] = tested on: Clostridioides difficile; assay: Antimicrobial activity against Clostridium difficile isolate 72 by Etest; procedure, shortened: as §1
[3] = tested on: Clostridioides difficile; assay: Antimicrobial activity against Clostridium difficile isolate 34 by Etest
Procedure, shortened: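 Rifampin MIC by Etest strip on brucella blood agar, run per the strip maker's instructions. Isolates were HindIII REA-typed clinical C. difficile.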

[4] = tested on: Clostridioides difficile; assay: Antimicrobial activity against Clostridium difficile isolate 6 by agar dilution method
Procedure, shortened: (§2)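 CLSI reference agar dilution method for anaerobes, with endpoints read per guideline M11-A7. Rifaximin was dissolved in methanol, diluted in 0.1 M phosphate buffer (pH 7.4) with 0.45% SDS, and tested at 0.0009–256 μg/ml. Rifampin was dissolved in methanol, diluted in water, and tested at 0.00001–256 μg/ml. C. difficile ATCC […] served as control. Isolates were typed by HindIII REA.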

[5] = tested on: Clostridioides difficile; assay: Antimicrobial activity against rifaximin-resistant Clostridium difficile isolate 24 expressing RpoB H502N and R505K mutants by Etest
Procedure, shortened: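 Rifampin Etest on clinical C. difficile isolates typed by HindIII REA, run per the strip manufacturer's instructions on brucella blood agar, with the MIC read from the strip.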

[6] = tested on: Clostridioides difficile; assay: Antimicrobial activity against Clostridium difficile isolate 78 by Etest; procedure, shortened: as §1
[7] = tested on: Clostridioides difficile; assay: Antimicrobial activity against Clostridium difficile isolate 27 by agar dilution method
Procedure, shortened: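 MIC by CLSI reference agar dilution for anaerobes, with endpoints read per M11-A7 and C. difficile […] as control. Rifaximin was dissolved in methanol, diluted in 0.1 M phosphate buffer pH 7.4 plus 0.45% SDS, and tested at 0.0009–256 μg/ml. Rifampin was dissolved in methanol, diluted in water, and tested at 0.00001–256 μg/ml.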

[8] = tested on: Clostridioides difficile; assay: Antimicrobial activity against Clostridium difficile isolate 42 by Etest
Procedure, shortened: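 Rifampin Etest strips were run on brucella blood agar following the manufacturer's instructions to give an MIC. Clinical isolates were typed by HindIII REA.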

[9] = tested on: Clostridioides difficile; assay: Antimicrobial activity against Clostridium difficile isolate 5 by agar dilution method; procedure, shortened: as §2
[10] = tested on: Clostridioides difficile; assay: Antimicrobial activity against Clostridium difficile isolate 79 by agar dilution method
Procedure, shortened: (§3)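 CLSI reference agar dilution for anaerobes, with endpoints read per guideline M11-A7. Rifaximin was dissolved in methanol, diluted in 0.1 M phosphate buffer pH 7.4 with 0.45% SDS, and tested at 0.0009–256 μg/ml. Rifampin was dissolved in methanol, diluted in water, and tested at 0.00001–256 μg/ml. Control strain: C. difficile ATCC […]. Isolates were typed by HindIII REA.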

[11] = tested on: Clostridioides difficile; assay: Antimicrobial activity against Clostridium difficile isolate 71 by agar dilution method; procedure, shortened: as §3

Question: For `CO[C@H]1/C=C/O[C@@]2(C)Oc3c(C)c(O)c4c(O)c(c(/C=N/N5CCN(C)CC5)c(O)c4c3C2=O)NC(=O)/C(C)=C\C=C\[C@H](C)[C@H](O)[C@@H](C)[C@@H](O)[C@@H](C)[C@H](OC(C)=O)[C@@H]1C` [RIFAMPIN], which MIC [1] is on record?
Answer: < 2 ng/mL

Question: What about the MIC [2] of the same molecule?
Answer: < 2 ng/mL

Question: And the MIC [3]?
Answer: 4 ng/mL (≈ 4.86 nM)

Question: And the MIC [4]?
Answer: 0.06 ng/mL (≈ 0.0729 nM)

Question: What about the MIC [5] of the same molecule?
Answer: > 32000 ng/mL

Question: What about the MIC [6] of the same molecule?
Answer: < 2 ng/mL

Question: What about the MIC [7] of the same molecule?
Answer: 0.4 ng/mL (≈ 0.486 nM)

Question: And the MIC [8]?
Answer: < 2 ng/mL

Question: And the MIC [9]?
Answer: 0.06 ng/mL (≈ 0.0729 nM)

Question: And the MIC [10]?
Answer: 0.06 ng/mL (≈ 0.0729 nM)

Question: And the MIC [11]?
Answer: 0.06 ng/mL (≈ 0.0729 nM)

Source: ChEMBL document CHEMBL1275484, “Rifampin and rifaximin resistance in clinical isolates of Clostridium difficile” (Antimicrob Agents Chemother, 2008)
